Measurements reported in EPA's CvTdb concentration-time database.
Several values for one entry are separate records, joined by “and”; a condition that tells them apart may be missing. Identical values can stand only once.

Key:
[1] = tested on: human; assay: concentration in blood after dosing; conditions: dosed: tert-amyl methyl ether
Summary of the method: (§1)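 Concentration-versus-time or amount-versus-time points were compiled from published in vivo toxicokinetic studies and from two structured collections. The studies were found by PubMed searching, classifier screening and manual review. Points were mostly digitised from plot screenshots with WebPlotDigitizer, otherwise copied from tables, and kept in the reported units. Dose, route, subject details and medium were curated by hand from each paper, and sampling and analytical methods follow each source and were often unreported.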

[2] = tested on: human; assay: amount in urine after dosing (umol); conditions: dosed: tert-amyl methyl ether
Summary of the method: as §1

[3] = tested on: human; assay: concentration in blood after dosing; negative times count back from the end of exposure; conditions: dosed: tert-amyl methyl ether, inhalation, duration: 4 hr, male
Summary of the method: as §1

[4] = tested on: rat; assay: amount in urine after dosing (umol); conditions: dosed: tert-amyl methyl ether, 38.4 ppm, inhalation, duration: 4 hr, F344 (Harlan Winkelmann)
[5] = tested on: rat; assay: concentration in blood after dosing; conditions: dosed: octane, inhalation, duration: 2 hr, male, Fischer-344

CCC(C)(C)O [tert-amyl alcohol]
inhalation, duration: 4 hr
Conditions | amount in urine | concentration in blood [nM]
[1], 2.005 h, 3.8 ppm | – | 816
[1], 2.034 h, 38.4 ppm | – | 7740
[1], 3.957 h, 38.4 ppm | – | 6550
[1], 3.966 h, 3.8 ppm | – | 480
[1], 6.018 h, 38.4 ppm | – | 5900
[1], 7.942 h, 38.4 ppm | – | 4140
[1], 9.948 h, 38.4 ppm | – | 3160
[1], 11.98 h, 38.4 ppm | – | 2850
[1], 23.91 h, 38.4 ppm | – | 835
[1], 78 s, 3.8 ppm | – | 960
[1], 99 s, 38.4 ppm | – | 9530
[2], 0.144 h, 38.4 ppm | 1.36 | –
[2], 5.941 h, 3.8 ppm | 0.345 | –
[2], 6.198 h, 38.4 ppm | 2.11 | –
[2], 12.1 h, 3.8 ppm | 0.143 | –
[2], 12.11 h, 38.4 ppm | 1.74 | –
[2], 17.91 h, 3.8 ppm | 0.0476 | –
[2], 18.16 h, 38.4 ppm | 0.992 | –
[2], 24.21 h, 38.4 ppm | 0.62 | –
[2], 30.05 h, 38.4 ppm | 0.248 | –
[2], 36.11 h, 38.4 ppm | 0.372 | –
[2], 248 s, 3.8 ppm | 0.119 | –

Conditions | amount in urine | concentration in blood [nM]
[1], 0.9886 h, 15 mg, oral | – | 972
[1], 1.015 h, 5 mg, oral | – | 445
[1], 2.032 h, 15 mg, oral | – | 777
[1], 2.058 h, 5 mg, oral | – | 340
[1], 3.046 h, 5 mg, oral | – | 276
[1], 3.982 h, 15 mg, oral | – | 540
[1], 4.006 h, 5 mg, oral | – | 220
[1], 6.037 h, 5 mg, oral | – | 155
[1], 6.041 h, 15 mg, oral | – | 355
[1], 8.046 h, 15 mg, oral | – | 254
[1], 8.067 h, 5 mg, oral | – | 111
[1], 9.995 h, 15 mg, oral | – | 177
[1], 10.02 h, 5 mg, oral | – | 86.5
[1], 12.03 h, 15 mg, oral | – | 101
[1], 12.05 h, 5 mg, oral | – | 67.4
[2], 0 h, 5 mg, oral | 0.00166 | –
[2], 0 h, 15 mg, oral | 0.00586 | –
[2], 6.182 h, 15 mg, oral | 0.181 | –
[2], 6.2 h, 5 mg, oral | 0.176 | –
[2], 11.93 h, 15 mg, oral | 0.0638 | –
[2], 11.99 h, 5 mg, oral | 0.0598 | –
[2], 17.98 h, 15 mg, oral | 0.0106 | –
[2], 18.09 h, 5 mg, oral | 0.0183 | –
[3], -1.062 h, 15 ppm, during exposure | – | 4030
[3], -1.113 h, 50 ppm, during exposure | – | 11900
[3], -1.922 h, 15 ppm, during exposure | – | 3520
[3], -1.944 h, 50 ppm, during exposure | – | 5580
[3], -3.049 h, 15 ppm, during exposure | – | 1700
[3], -3.146 h, 50 ppm, during exposure | – | 6060
[3], -3.999 h, 50 ppm, during exposure | – | 10
[3], -4 h, 15 ppm, during exposure | – | 6

[3]
Conditions | concentration in blood [nM]
0.6509 h, 50 ppm | 17000
0.7385 h, 15 ppm | 4840
1.158 h, 50 ppm | 16000
1.169 h, 15 ppm | 4710
2.413 h, 50 ppm | 13400
2.567 h, 15 ppm | 4380
6.871 h, 50 ppm | 7280
7.192 h, 15 ppm | 2200
19.71 h, 50 ppm | 1840
19.75 h, 15 ppm | 597
141 s, 15 ppm | 5450

[4]
Conditions | amount in urine
5.91 h | 0.0178
11.97 h | 0.0273
17.83 h | 0.0115
23.9 h | 0.0462

CCCCCCCC [octane]
concentration in blood, [5]
Conditions | 0.1291 h | 0.3815 h | 0.705 h | 171 s | 183 s
1000 ppm | 3810 ng/mL and 4510 ng/mL | 1730 ng/mL and 2020 ng/mL | 777 ng/mL and 960 ng/mL | 5730 ng/mL and 7180 ng/mL | –
5000 ppm | – | – | – | – | 30200 ng/mL and 25900 ng/mL and 22800 ng/mL
